Measured values pooled from the literature.
Lines come from different studies, so protocols differ.
Target: Tyrosine-protein kinase Yes (YES1, Homo sapiens, UniProt P07947)

SMILES	assay	conditions	quantity	result
Cc1ccc(NC(=O)c2ccnc(C(F)(F)F)c2)cc1-c1cc(OCCO)nc(N2CCOCC2)c1	binding, competition with immobilised ligand	1 µM	remaining binding	87%
Cc1cc(O)c(-c2ccc([C@@H](C)CN(C)C)cc2)c2c1[nH]c(=O)c1sccc12	enzyme activity, inhibitor	0.1 µM	inhibition	10.3%
CN1CCN(C(=O)c2ccc(NC(=O)Nc3ccc(N(C)c4ccnc(Nc5ccc(CS(C)(=O)=O)cc5)n4)cc3)cc2)CC1	binding, competition with immobilised ligand	1 µM	remaining binding	96%
C=CC(=O)N1CCC[C@@H](n2nc(-c3ccc(Oc4ccccc4)cc3)c3c(N)ncnc32)C1	enzyme activity, inhibitor	1 µM	inhibition	97%
C1=C/COCc2cc(ccc2OCCN2CCCC2)Nc2nccc(n2)-c2cccc(c2)COC/1	binding	0.1 µM	remaining binding	71%
CO[C@@H]1[C@H](N(C)C(=O)c2ccccc2)C[C@H]2O[C@]1(C)n1c3ccccc3c3c4c(c5c6ccccc6n2c5c31)C(=O)NC4	enzyme activity, inhibitor	1 µM	inhibition	39%
COc1ccc2oc(-c3ccc4nc(N)oc4c3)c/c(=N\c3ccccc3NC(=O)CCN)c2c1	binding	1 µM	remaining binding	101%
CCCCC(=O)Nc1ccc(-c2ccc3ncn(CCC)c(=O)c3c2)cn1	binding, competition with immobilised ligand	0.5 µM	remaining binding	100%
